The text below walks through data of ChEMBL document CHEMBL1123757, “Selective thromboxane synthetase inhibitors and antihypertensive agents. New derivatives of 4-hydrazino-5H-pyridazino[4,5-b]indole, 4-hydrazinopyridazino[4,5-a]indole, and related compounds” (J Med Chem, 1987).

Test [1] concerns Cavia porcellus. Description: Ex vivo inhibition of platelet aggregation induced by ADP-II at 50 mg/kg; No significance. More on the design: dose 50 mg/kg. Type of test: functional, organism-based. In short, it runs like this:
(§1)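 Fasted male or female guinea pigs (250–300 g, five per group) dosed orally in normal saline or saline with 0.2% (carboxymethyl)cellulose/1.0% Tween 80; controls given vehicle. Under ether, cardiac blood collected into 3.8% citrate. PRP adjusted to […] and aggregation induced by ADP (second wave) or AA, read by absorbance aggregometry. PGE2 and TXB2 measured by RIA.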

Test [2] relates to Rattus norvegicus. Description: Percent increase in cardiac rhythm, directly measured on carotid (iv on the jugular vein) of spontaneously hypertensive rats at 1 mg/kg after 240 minutes;No significance. Particulars: Heart. On the set-up: dose 1 mg/kg. Type of test: functional, organism-based. In short, it runs like this:
(§2)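 Anesthetized (sodium pentobarbital, 70 mg/kg) male and female Okamoto SHR, 8 weeks old, 300–350 g. Given iv into the jugular vein in normal saline. Arterial pressure and cardiac rhythm are recorded directly from the carotid by polygraph at set times after dosing. Each is expressed as percent change from the pre-dose control value.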

Test [3] concerns Rattus norvegicus. Description: Antihypertensive activity in spontaneously hypertensive rats (SHR) measured by percentage fall in cardiac rhythm (CR) at 25 mg/kg administered perorally at 1 h;No significance. Type of test: functional, organism-based. On the set-up: dose 25 mg/kg. To be noted: Heart. In short, it runs like this: (§3)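 Conscious SHR (Okamoto strain), 8 weeks old, male and female, 300–350 g, systolic BP ≥190 mmHg, CR 400–650 beats/min. Given ip or po at 2.5 mL/kg in normal saline or saline with 0.2% (carboxymethyl)cellulose and 1.0% Tween 80. Tail AP and CR recorded by mechanical transduction at 1, 3, 5 and 24 h, five animals per dose. Effect expressed as % fall versus control.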

The test system of test [4] is Rattus norvegicus. The test is described as follows: Antihypertensive activity in spontaneously hypertensive rats (SHR) measured by percentage fall in cardiac rhythm (CR) at 1 mg/kg administered intraperitoneally at 5 h;No significance. More on the design: dose 1 mg/kg. Particulars: Heart. Type of test: functional, organism-based. In short, it runs like this: (§4)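 Unanesthetized Okamoto-strain SHR, male and female, 8 weeks old, 300–350 g, systolic pressure ≥190 mmHg, heart rate 400–650 beats/min; five animals per dose. Given ip at 2.5 mL/kg, dissolved or suspended in normal saline or saline with 0.2% (carboxymethyl)cellulose and 1.0% Tween 80. Tail AP and CR recorded by mechanical transduction at set times; reported as percentage fall from control.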

For test [5], the system named is Cavia porcellus. The test is described as follows: Ex vivo inhibition of platelet aggregation induced by ADP-II at 30 mg/kg; No significance. Type of test: functional, organism-based. On the set-up: dose 30 mg/kg. In short, it runs like this: as §1
Test [6] concerns Rattus norvegicus. Description: Antihypertensive activity in spontaneously hypertensive rats (SHR) measured by percentage fall in cardiac rhythm (CR) at 1 mg/kg administered intraperitoneally at 24 h;No significance. Type of test: functional, organism-based. More on the design: dose 1 mg/kg. Particulars: Heart. The gist of the method: as §4
Test [7] relates to Rattus norvegicus. Description: Percent increase in cardiac rhythm, directly measured on carotid (iv on the jugular vein) of spontaneously hypertensive rats at 1 mg/kg after 75 minutes;No significance. Type of test: functional, organism-based. More on the design: dose 1 mg/kg. Particulars: Heart. The gist of the method: as §2
In test [8] the test system is Rattus norvegicus. Description: Percent increase in cardiac rhythm, directly measured on carotid (iv on the jugular vein) of spontaneously hypertensive rats at 1 mg/kg after 5 minutes;No significance. Type of test: functional, organism-based. More on the design: dose 1 mg/kg. To be noted: Heart. The gist of the method:
as §2

Test [9] deals with Rattus norvegicus. The test is described as follows: Antihypertensive activity in spontaneously hypertensive rats (SHR) measured by percentage fall in arterial pressure (AP) at 1 mg/kg administered intraperitoneally at 5 h;No significance significance. Type of test: functional, organism-based. On the set-up: dose 1 mg/kg. Particulars: Artery. The gist of the method:
as §4

The test system of test [10] is Rattus norvegicus. The test is described as follows: Antihypertensive activity in spontaneously hypertensive rats (SHR) measured by percentage fall in cardiac rhythm (CR) at 25 mg/kg administered intraperitoneally at 24 h;No significance. Type of test: functional, organism-based. More on the design: dose 25 mg/kg. To be noted: Heart. The gist of the method:
as §4

In test [11] the test system is Rattus norvegicus. Description: Antihypertensive activity in spontaneously hypertensive rats (SHR) measured by percentage fall in arterial pressure (AP) at 1 mg/kg administered intraperitoneally at 24 h;No significance. Type of test: functional, organism-based. More on the design: dose 1 mg/kg. Particulars: Artery. The gist of the method:
as §4

Test [12] has as its system Rattus norvegicus. The test is described as follows: Antihypertensive activity in spontaneously hypertensive rats (SHR) measured by percentage fall in cardiac rhythm (CR) at 25 mg/kg administered perorally at 24 h;No significance. Type of test: functional, organism-based. On the set-up: dose 25 mg/kg. Particulars: Heart. The gist of the method: as §3
For test [13], the system named is Cavia porcellus. The test is described as follows: Ex vivo inhibition of platelet aggregation induced by AA at 50 mg/kg; No significance. Type of test: functional, organism-based. More on the design: dose 50 mg/kg. In short, it runs like this:
as §1

Test [14] has as its target T1, Thromboxane-A synthase (Homo sapiens) (UniProt P24557).
T1 sequence (whole entry): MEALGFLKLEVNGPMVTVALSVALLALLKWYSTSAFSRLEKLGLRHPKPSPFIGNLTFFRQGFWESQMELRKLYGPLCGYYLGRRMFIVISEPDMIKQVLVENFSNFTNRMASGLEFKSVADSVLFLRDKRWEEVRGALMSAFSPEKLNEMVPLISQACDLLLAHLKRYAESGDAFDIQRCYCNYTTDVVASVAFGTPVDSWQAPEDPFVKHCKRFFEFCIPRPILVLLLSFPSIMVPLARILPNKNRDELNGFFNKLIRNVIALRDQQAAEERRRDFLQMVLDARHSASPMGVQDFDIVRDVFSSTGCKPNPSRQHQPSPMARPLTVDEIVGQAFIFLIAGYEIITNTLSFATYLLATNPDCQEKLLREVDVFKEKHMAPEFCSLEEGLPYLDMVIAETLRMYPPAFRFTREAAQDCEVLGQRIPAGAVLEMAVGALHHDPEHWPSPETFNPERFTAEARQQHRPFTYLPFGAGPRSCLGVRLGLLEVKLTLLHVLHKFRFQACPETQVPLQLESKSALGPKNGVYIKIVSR
Description: Effect on thromboxane synthetase activity on in vitro platelet aggregation induced by AA at 10e -5 M expressed as percent […] in TXB2. Type of test: functional. In short, it runs like this: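 Human citrated PRP adjusted to 200 000 […], compound at 10^-5 M final in saline/10% ethylene glycol, incubated at 37 °C. Aggregation induced with arachidonic acid 0.6 mM and read by Born absorbance aggregometry. PGE2 and TXB2 in the aggregated samples measured by radioimmunoassay. n = 5.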

For test [15], the system named is Cavia porcellus. Description: Ex vivo inhibition of platelet aggregation induced by AA at 30 mg/kg; No significance. On the set-up: dose 30 mg/kg. Type of test: functional, organism-based. In short, it runs like this:
as §1

Test [16] relates to Rattus norvegicus. Description: Percent increase in cardiac rhythm, directly measured on carotid (iv on the jugular vein) of spontaneously hypertensive rats at 1 mg/kg after 120 minutes;No significance. Type of test: functional, organism-based. More on the design: dose 1 mg/kg. To be noted: Heart. In short, it runs like this:
as §2

For test [17], the system named is Rattus norvegicus. The test is described as follows: Percent increase in cardiac rhythm, directly measured on carotid (iv on the jugular vein) of spontaneously hypertensive rats at 1 mg/kg after 180 minutes;No significance. Type of test: functional, organism-based. On the set-up: dose 1 mg/kg. Particulars: Heart. The gist of the method:
as §2

The term inhibition denotes how much of the control response was suppressed. Take `COc1ccc2[nH]c3c(NN)nncc3c2c1`: the inhibition entry in test [1] was “No significant values”; in [5] it was “No significant values”; in [13], “No significant values”; in [14], 40%; in [15], “No significant values”. The Increase result in test [2], in test [7], in test [8], in test [16] and in test [17] was “No significant values” throughout. Besides, the “Decrease in CR” value in test [3], in test [4], in test [10] and in test [12] was “No significant values” each time. Moreover, the “Decrease in AP” value in test [6], in test [9] and in [11] was “No significant values” each time.
